The text below walks through data of ChEMBL document CHEMBL3102806, “1,2,4-Triazole/oxime hybrids as new strategy for nitric oxide donors: Synthesis, anti-inflammatory, ulceroginicity and antiproliferative activities” (Eur J Med Chem, 2014).

Structures are written as SMILES.

The test system of the first data set is Rattus norvegicus. As to the kind of experiment: Antiinflammatory activity in albino rat assessed as inhibition of carrageenan-induced paw edema at 0.28 mmol/kg, po administered 30 mins prior to carrageenan-challenge measured after 2 hrs relative to control. Format: functional.
Settings: not given
An outline of the steps:
(§1)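 Male albino rats in groups of four were fasted 24 h with water allowed. Dosing was oral at 0.28 mmol/kg, suspended in 0.5% w/v CMC; controls got CMC alone. After 30 min, 0.1 ml of 1% carrageenan in saline went subplantar into the right hind paw and saline into the left. Paw thickness was read by caliper before and at 1–5 h. % inhibition = [(VR−VL)control−(VR−VL)treated]/(VR−VL)control ×100. Mean ± SEM, n = 4, one-way ANOVA vs control.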
As for `C=CCn1c(SCC(=O)Nc2ccc(C(C)=O)cc2)nnc1-c1ccccc1`, the inhibition in vivo at 280 µmol/kg came out at 52%.
For `C=CCn1c(SCC(=O)Nc2ccc(C(C)=O)cc2)nnc1-c1ccc(OC)cc1`, the inhibition in vivo at 280 µmol/kg stood at 51%.
With `C=CCn1c(SCC(=O)Nc2ccc(C(C)=O)cc2)nnc1-c1cc(OC)c(OC)c(OC)c1`, the inhibition in vivo at 280 µmol/kg came out at 54%.
With `CCn1c(SCC(=O)Nc2ccc(C(C)=O)cc2)nnc1-c1ccccc1`, the inhibition in vivo at 280 µmol/kg is 53%.
In the case of `CCn1c(SCC(=O)Nc2ccc(C(C)=O)cc2)nnc1-c1ccc(OC)cc1`, the inhibition in vivo at 280 µmol/kg came out at 54%.
Same read-out and setting: as for `CCn1c(SCC(=O)Nc2ccc(C(C)=O)cc2)nnc1-c1ccc(OC)c(OC)c1`, the figure is 59%; as for `CCn1c(SCC(=O)Nc2ccc(C(C)=O)cc2)nnc1-c1cc(OC)c(OC)c(OC)c1`, 50%; as for `CC(=O)c1ccc(NC(=O)CSc2nnc(-c3ccccc3)n2-c2ccccc2)cc1`, 49%.
Regarding `COc1ccc(-c2nnc(SCC(=O)Nc3ccc(C(C)=O)cc3)n2-c2ccccc2)cc1`, the inhibition in vivo at 280 µmol/kg came to 42%.
Turning to `COc1cc(-c2nnc(SCC(=O)Nc3ccc(C(C)=O)cc3)n2-c2ccccc2)cc(OC)c1OC`, the inhibition in vivo at 280 µmol/kg was determined as 54%.
For the molecule `COc1ccc(-c2nnc(SCC(=O)Nc3ccc(C(C)=O)cc3)n2-c2ccccc2)cc1OC`, the inhibition in vivo at 280 µmol/kg turned out to be 43%.

Another data set concerns Rattus norvegicus. In words: Antiinflammatory activity in albino rat assessed as inhibition of carrageenan-induced paw edema at 0.28 mmol/kg, po administered 30 mins prior to carrageenan-challenge measured after 4 hrs relative to control. Format: functional.
Settings: not given
An outline of the steps:
as §1
In the case of `C=CCn1c(SCC(=O)Nc2ccc(C(C)=O)cc2)nnc1-c1ccccc1`, the inhibition in vivo at 280 µmol/kg amounted to 70%.
With `C=CCn1c(SCC(=O)Nc2ccc(C(C)=O)cc2)nnc1-c1ccc(OC)cc1`, the inhibition in vivo at 280 µmol/kg came to 68%.
For `C=CCn1c(SCC(=O)Nc2ccc(C(C)=O)cc2)nnc1-c1cc(OC)c(OC)c(OC)c1`, the inhibition in vivo at 280 µmol/kg turned out to be 68%.
As to `CCn1c(SCC(=O)Nc2ccc(C(C)=O)cc2)nnc1-c1ccccc1`, the inhibition in vivo at 280 µmol/kg was found to be 69%.
For `CCn1c(SCC(=O)Nc2ccc(C(C)=O)cc2)nnc1-c1ccc(OC)cc1`, the inhibition in vivo at 280 µmol/kg worked out at 65%.
As to `CCn1c(SCC(=O)Nc2ccc(C(C)=O)cc2)nnc1-c1ccc(OC)c(OC)c1`, the inhibition in vivo at 280 µmol/kg stood at 69%.
For `CCn1c(SCC(=O)Nc2ccc(C(C)=O)cc2)nnc1-c1cc(OC)c(OC)c(OC)c1`, the inhibition in vivo at 280 µmol/kg was determined as 68%.
Same read-out and setting: as for `CC(=O)c1ccc(NC(=O)CSc2nnc(-c3ccccc3)n2-c2ccccc2)cc1`, the figure is 67%; as for `COc1ccc(-c2nnc(SCC(=O)Nc3ccc(C(C)=O)cc3)n2-c2ccccc2)cc1`, 63%; as for `COc1cc(-c2nnc(SCC(=O)Nc3ccc(C(C)=O)cc3)n2-c2ccccc2)cc(OC)c1OC`, 68%.
For the molecule `COc1ccc(-c2nnc(SCC(=O)Nc3ccc(C(C)=O)cc3)n2-c2ccccc2)cc1OC`, the inhibition in vivo at 280 µmol/kg worked out at 62%.

Another data set has as its system Rattus norvegicus. In words: Antiinflammatory activity in albino rat assessed as inhibition of carrageenan-induced paw edema at 0.28 mmol/kg, po administered 30 mins prior to carrageenan-challenge measured after 5 hrs relative to control. Type of data set: functional.
Settings: not given
In a few lines:
as §1
Turning to `C=CCn1c(SCC(=O)Nc2ccc(C(C)=O)cc2)nnc1-c1ccccc1`, the inhibition in vivo at 280 µmol/kg turned out to be 63%.
Same read-out and setting: as for `C=CCn1c(SCC(=O)Nc2ccc(C(C)=O)cc2)nnc1-c1ccc(OC)cc1`, the figure is 66%; as for `C=CCn1c(SCC(=O)Nc2ccc(C(C)=O)cc2)nnc1-c1cc(OC)c(OC)c(OC)c1`, 64%; as for `CCn1c(SCC(=O)Nc2ccc(C(C)=O)cc2)nnc1-c1ccccc1`, 66%.
For `CCn1c(SCC(=O)Nc2ccc(C(C)=O)cc2)nnc1-c1ccc(OC)cc1`, the inhibition in vivo at 280 µmol/kg came to 62%.
`CCn1c(SCC(=O)Nc2ccc(C(C)=O)cc2)nnc1-c1ccc(OC)c(OC)c1`: the inhibition in vivo at 280 µmol/kg was 66%.
As for `CCn1c(SCC(=O)Nc2ccc(C(C)=O)cc2)nnc1-c1cc(OC)c(OC)c(OC)c1`, the inhibition in vivo at 280 µmol/kg came to 64%.
As for `CC(=O)c1ccc(NC(=O)CSc2nnc(-c3ccccc3)n2-c2ccccc2)cc1`, the inhibition in vivo at 280 µmol/kg is 63%.
Still for that read-out and setting: next, `COc1ccc(-c2nnc(SCC(=O)Nc3ccc(C(C)=O)cc3)n2-c2ccccc2)cc1`: 60%; `COc1cc(-c2nnc(SCC(=O)Nc3ccc(C(C)=O)cc3)n2-c2ccccc2)cc(OC)c1OC`: 63%; `COc1ccc(-c2nnc(SCC(=O)Nc3ccc(C(C)=O)cc3)n2-c2ccccc2)cc1OC`: 55%.

The subject of the next data set is Rattus norvegicus. In words: Ulcerogenic activity in albino rat carrageenan-induced paw edema model assessed as ulcer index at 0.28 mmol/kg, po (reference value: 0.60 +/- 0.05). Format: toxicity, organism-based. The conditions noted are these: in vivo. In a few lines:
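Rats given the compound orally at 0.28 mmol/kg, suspended in 0.5% aqueous CMC; vehicle-only control, n = 4 per group. Gastric ulcers graded by area: I (<1 mm²), II (1–3 mm²), III (>3 mm²). Ulcer index = 1×(level I count) + 2×(level II) + 3×(level III). Mean ± SEM, one-way ANOVA versus control.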
In general terms: The carrageenan paw model is a standard test of acute inflammation.
Consider `C=CCn1c(SCC(=O)Nc2ccc(C(C)=O)cc2)nnc1-c1ccccc1`, for which the UI is on record as 9.3.
As to `C=CCn1c(SCC(=O)Nc2ccc(C(C)=O)cc2)nnc1-c1ccc(OC)cc1`, the UI was determined as 8.66.
For `C=CCn1c(SCC(=O)Nc2ccc(C(C)=O)cc2)nnc1-c1cc(OC)c(OC)c(OC)c1`, the UI was found to be 6.49.
For `CCn1c(SCC(=O)Nc2ccc(C(C)=O)cc2)nnc1-c1ccccc1`, the UI is 7.12.
Regarding `CCn1c(SCC(=O)Nc2ccc(C(C)=O)cc2)nnc1-c1ccc(OC)cc1`, the UI worked out at 10.52.
`CCn1c(SCC(=O)Nc2ccc(C(C)=O)cc2)nnc1-c1ccc(OC)c(OC)c1`: the UI was 3.6.
The same measure, in the same setting: as for `CCn1c(SCC(=O)Nc2ccc(C(C)=O)cc2)nnc1-c1cc(OC)c(OC)c(OC)c1`, the figure is 3.34.
With `CC(=O)c1ccc(NC(=O)CSc2nnc(-c3ccccc3)n2-c2ccccc2)cc1`, the UI worked out at 3.38.
With `COc1ccc(-c2nnc(SCC(=O)Nc3ccc(C(C)=O)cc3)n2-c2ccccc2)cc1`, the UI came to 5.53.
In the case of `COc1cc(-c2nnc(SCC(=O)Nc3ccc(C(C)=O)cc3)n2-c2ccccc2)cc(OC)c1OC`, the UI was 4.38.
As for `COc1ccc(-c2nnc(SCC(=O)Nc3ccc(C(C)=O)cc3)n2-c2ccccc2)cc1OC`, the UI was 8.64.

The test system of the next data set is Rattus norvegicus. In words: Antiinflammatory activity in albino rat assessed as inhibition of carrageenan-induced paw edema at 0.28 mmol/kg, po administered 30 mins prior to carrageenan-challenge measured after 1 hr relative to control. Type of data set: functional.
Settings: not given
In a few lines:
as §1
`C=CCn1c(SCC(=O)Nc2ccc(C(C)=O)cc2)nnc1-c1ccccc1`: the inhibition in vivo at 280 µmol/kg amounted to 48%.
In the case of `C=CCn1c(SCC(=O)Nc2ccc(C(C)=O)cc2)nnc1-c1ccc(OC)cc1`, the inhibition in vivo at 280 µmol/kg is 50%.
With `C=CCn1c(SCC(=O)Nc2ccc(C(C)=O)cc2)nnc1-c1cc(OC)c(OC)c(OC)c1`, the inhibition in vivo at 280 µmol/kg came to 48%.
For the molecule `CCn1c(SCC(=O)Nc2ccc(C(C)=O)cc2)nnc1-c1ccccc1`, the inhibition in vivo at 280 µmol/kg is 50%.
Consider `CCn1c(SCC(=O)Nc2ccc(C(C)=O)cc2)nnc1-c1ccc(OC)cc1`, for which the inhibition in vivo at 280 µmol/kg was determined as 51%.
For `CCn1c(SCC(=O)Nc2ccc(C(C)=O)cc2)nnc1-c1ccc(OC)c(OC)c1`, the inhibition in vivo at 280 µmol/kg was determined as 56%.
Regarding `CCn1c(SCC(=O)Nc2ccc(C(C)=O)cc2)nnc1-c1cc(OC)c(OC)c(OC)c1`, the inhibition in vivo at 280 µmol/kg was determined as 46%.
Still for that read-out and setting: as for `CC(=O)c1ccc(NC(=O)CSc2nnc(-c3ccccc3)n2-c2ccccc2)cc1`, the figure is 41%; as for `COc1ccc(-c2nnc(SCC(=O)Nc3ccc(C(C)=O)cc3)n2-c2ccccc2)cc1`, 29%.
On to `COc1cc(-c2nnc(SCC(=O)Nc3ccc(C(C)=O)cc3)n2-c2ccccc2)cc(OC)c1OC`, for which the inhibition in vivo at 280 µmol/kg was determined as 49%.
Take `COc1ccc(-c2nnc(SCC(=O)Nc3ccc(C(C)=O)cc3)n2-c2ccccc2)cc1OC`: the inhibition in vivo at 280 µmol/kg stood at 28%.

In the next data set the test system is Rattus norvegicus. In words: Antiinflammatory activity in albino rat assessed as inhibition of carrageenan-induced paw edema at 0.28 mmol/kg, po administered 30 mins prior to carrageenan-challenge measured after 3 hrs relative to control. Type of data set: functional.
Settings: not given
An outline of the steps: as §1
In the case of `C=CCn1c(SCC(=O)Nc2ccc(C(C)=O)cc2)nnc1-c1ccccc1`, the inhibition in vivo at 280 µmol/kg is 54%.
`C=CCn1c(SCC(=O)Nc2ccc(C(C)=O)cc2)nnc1-c1ccc(OC)cc1`: the inhibition in vivo at 280 µmol/kg is 52%.
Consider `C=CCn1c(SCC(=O)Nc2ccc(C(C)=O)cc2)nnc1-c1cc(OC)c(OC)c(OC)c1`, for which the inhibition in vivo at 280 µmol/kg was 55%.
In the case of `CCn1c(SCC(=O)Nc2ccc(C(C)=O)cc2)nnc1-c1ccccc1`, the inhibition in vivo at 280 µmol/kg stood at 56%.
For `CCn1c(SCC(=O)Nc2ccc(C(C)=O)cc2)nnc1-c1ccc(OC)cc1`, the inhibition in vivo at 280 µmol/kg was 57%.
With `CCn1c(SCC(=O)Nc2ccc(C(C)=O)cc2)nnc1-c1ccc(OC)c(OC)c1`, the inhibition in vivo at 280 µmol/kg was 62%.
Regarding `CCn1c(SCC(=O)Nc2ccc(C(C)=O)cc2)nnc1-c1cc(OC)c(OC)c(OC)c1`, the inhibition in vivo at 280 µmol/kg worked out at 54%.
`CC(=O)c1ccc(NC(=O)CSc2nnc(-c3ccccc3)n2-c2ccccc2)cc1`: the inhibition in vivo at 280 µmol/kg amounted to 62%.
The same measure, in the same setting: as for `COc1ccc(-c2nnc(SCC(=O)Nc3ccc(C(C)=O)cc3)n2-c2ccccc2)cc1`, the figure is 58%; as for `COc1cc(-c2nnc(SCC(=O)Nc3ccc(C(C)=O)cc3)n2-c2ccccc2)cc(OC)c1OC`, 55%; as for `COc1ccc(-c2nnc(SCC(=O)Nc3ccc(C(C)=O)cc3)n2-c2ccccc2)cc1OC`, 51%.

By inhibition in vivo is commonly meant how much of the control response was suppressed.
